Measured values published in ChEMBL document CHEMBL1287648, “Development of 3-aryl-1-isoquinolinamines as potent antitumor agents based on CoMFA” (Eur J Med Chem, 2010).
pIC50: −log10 of the molar value.

Tests used:
HeLa [1] = assay: Cell cycle arrest in human HeLa cells assessed as accumulation at G2/M phase at 300 nM after 24 hrs using propidium iodide staining by flow cytometry relative to control; assay type: functional
Summary of the method: (§1)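 HeLa cells exposed 24 h to compound (50–500 nM range) or left untreated, then washed and harvested. DNA was stained with propidium iodide and cell-cycle phase distribution measured by flow cytometry.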

SK-MEL-28 = assay: Cytotoxicity against human SK-MEL-28 cells by sulforhodamine B method; assay type: functional, cell-based
HeLa [2] = assay: Cell cycle arrest in human HeLa cells assessed as accumulation at G2/M phase at 500 nM after 24 hrs using propidium iodide staining by flow cytometry relative to control; assay type: functional; summary of the method: as §1
HCT-116 = assay: Cytotoxicity against human HCT116 cells by sulforhodamine B method; assay type: functional, cell-based
HeLa [3] = assay: Cell cycle arrest in human HeLa cells assessed as accumulation at S phase at 100 nM after 24 hrs using propidium iodide staining by flow cytometry relative to control; assay type: functional; summary of the method: as §1
HeLa [4] = assay: Cell cycle arrest in human HeLa cells assessed as accumulation at S phase at 300 nM after 24 hrs using propidium iodide staining by flow cytometry relative to control; assay type: functional; summary of the method: as §1
HeLa [5] = assay: Induction of apoptosis in human HeLa cells at 300 nM after 24 hrs using propidium iodide/annexin V staining by flow cytometry relative to control; assay type: functional
Summary of the method: (§2)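 Annexin V/PI apoptosis assay: HeLa cells given compound (50–500 nM, 24 h) or no treatment, then co-stained with FITC-annexin V and propidium iodide. Phosphatidylserine externalization was scored by flow cytometry, with early apoptotic (annexin V-positive) and late apoptotic quadrants read separately.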

SNB-19 = assay: Cytotoxicity against human SNB19 cells by sulforhodamine B method; assay type: functional, cell-based
HeLa [6] = assay: Cell cycle arrest in human HeLa cells assessed as accumulation at G1 phase at 50 nM after 24 hrs using propidium iodide staining by flow cytometry relative to control; assay type: functional; summary of the method: as §1
HeLa [7] = assay: Cell cycle arrest in human HeLa cells assessed as accumulation at G2/M phase at 100 nM after 24 hrs using propidium iodide staining by flow cytometry relative to control; assay type: functional; summary of the method: as §1
HeLa [8] = assay: Induction of apoptosis in human HeLa cells at 50 nM after 24 hrs using propidium iodide/annexin V staining by flow cytometry relative to control; assay type: functional; summary of the method: as §2
A549 = assay: Cytotoxicity against human A549 cells by sulforhodamine B method; assay type: functional, cell-based
HeLa [9] = assay: Induction of apoptosis in human HeLa cells at 500 nM after 24 hrs using propidium iodide/annexin V staining by flow cytometry relative to control; assay type: functional; summary of the method: as §2
PC-3 = assay: Cytotoxicity against human PC3 cells by sulforhodamine B method; assay type: functional, cell-based
HeLa [10] = assay: Induction of apoptosis in human HeLa cells at 100 nM after 24 hrs using propidium iodide/annexin V staining by flow cytometry relative to control; assay type: functional; summary of the method: as §2
HeLa [11] = assay: Cell cycle arrest in human HeLa cells assessed as accumulation at G2/M phase at 50 nM after 24 hrs using propidium iodide staining by flow cytometry relative to control; assay type: functional; summary of the method: as §1
OVCAR-3 = assay: Cytotoxicity against human OVCAR-3 cells by sulforhodamine B method; assay type: functional, cell-based
HeLa [12] = assay: Cell cycle arrest in human HeLa cells assessed as accumulation at G1 phase at 300 nM after 24 hrs using propidium iodide staining by flow cytometry relative to control; assay type: functional; summary of the method: as §1
MDA-MB-231 = assay: Cytotoxicity against human MDA-MB-231 cells by sulforhodamine B method; assay type: functional, cell-based
PANC-1 = assay: Cytotoxicity against human PANC1 cells by sulforhodamine B method; assay type: functional, cell-based
HeLa [13] = assay: Cell cycle arrest in human HeLa cells assessed as accumulation at G1 phase at 500 nM after 24 hrs using propidium iodide staining by flow cytometry relative to control; assay type: functional; summary of the method: as §1
HeLa [14] = assay: Cell cycle arrest in human HeLa cells assessed as accumulation at S phase at 50 nM after 24 hrs using propidium iodide staining by flow cytometry relative to control; assay type: functional; summary of the method: as §1
HeLa [15] = assay: Cell cycle arrest in human HeLa cells assessed as accumulation at G2/M phase at 200 nM after 24 hrs using propidium iodide staining by flow cytometry relative to control; assay type: functional; summary of the method: as §1
HeLa [16] = assay: Cell cycle arrest in human HeLa cells assessed as accumulation at G1 phase at 200 nM after 24 hrs using propidium iodide staining by flow cytometry relative to control; assay type: functional; summary of the method: as §1
HeLa [17] = assay: Cell cycle arrest in human HeLa cells assessed as accumulation at G1 phase at 100 nM after 24 hrs using propidium iodide staining by flow cytometry relative to control; assay type: functional; summary of the method: as §1
HeLa [18] = assay: Induction of apoptosis in human HeLa cells at 200 nM after 24 hrs using propidium iodide/annexin V staining by flow cytometry relative to control; assay type: functional; summary of the method: as §2
CAKI-1 = assay: Cytotoxicity against human Caki1 cells by sulforhodamine B method; assay type: functional, cell-based
HeLa [19] = assay: Cell cycle arrest in human HeLa cells assessed as accumulation at S phase at 500 nM after 24 hrs using propidium iodide staining by flow cytometry relative to control; assay type: functional; summary of the method: as §1
HeLa [20] = assay: Cell cycle arrest in human HeLa cells assessed as accumulation at S phase at 200 nM after 24 hrs using propidium iodide staining by flow cytometry relative to control; assay type: functional; summary of the method: as §1

| Compound | pIC50 (SK-MEL-28) | pIC50 (HCT-116) | pIC50 (SNB-19) | pIC50 (A549) | pIC50 (PC-3) | pIC50 (OVCAR-3) | pIC50 (MDA-MB-231) | pIC50 (PANC-1) | pIC50 (CAKI-1) | other results |
| --- | --- | --- | --- | --- | --- | --- | --- | --- | --- | --- |
| COc1cccc(-c2cc3cc(OC)c(OC)cc3c(N)n2)c1 | 6.64 | 6.80 | 6.66 | 6.12 | 6.74 | 7.13 | 6.85 | 6.72 | 6.77 | Activity (HeLa [1]): 83.14%; Activity (HeLa [2]): 86.98%; Activity (HeLa [3]): 16.12%; Activity (HeLa [4]): 6.6%; Activity (HeLa [5]): 9.78%; Activity (HeLa [6]): 48.83%; Activity (HeLa [7]): 48.59%; Activity (HeLa [8]): 5.92%; Activity (HeLa [9]): 12.52%; Activity (HeLa [10]): 6.14%; Activity (HeLa [11]): 35.8%; Activity (HeLa [12]): 10.26%; Activity (HeLa [13]): 8.25%; Activity (HeLa [14]): 15.37%; Activity (HeLa [15]): 73.06%; Activity (HeLa [16]): 15.58%; Activity (HeLa [17]): 35.29%; Activity (HeLa [18]): 8.8%; Activity (HeLa [19]): 4.77%; Activity (HeLa [20]): 11.36% |
| Cc1ccc2cc(-c3ccccc3C)nc(N)c2c1 | 6.74 | 6.92 | 6.80 | 7.27 | 6.59 | 7.00 | 7.12 | 6.70 | 6.85 | – |
| COc1cc2cc(-c3ccccc3C)nc(N)c2cc1OC | 6.04 | 6.11 | 6.25 | 6.36 | 5.90 | 6.42 | 6.27 | 6.08 | 6.17 | – |
| Cc1ccc2c(N)nc(-c3ccccc3C)cc2c1 | – | – | – | 6.79 | – | – | – | – | – | – |
| COc1cccc(-c2cc3ccc(C)cc3c(N)n2)c1 | 6.39 | 6.68 | 6.32 | 6.35 | 6.38 | 6.62 | 6.77 | 6.33 | 6.85 | – |
| COc1cc(OC)cc(-c2cc3cc(OC)c(OC)cc3c(N)n2)c1 | 6.16 | 6.11 | 6.40 | 6.55 | 6.14 | 6.72 | 6.40 | 6.15 | 6.27 | – |
| COc1ccc(-c2cc3c(N(C)C)cccc3c(N)n2)cc1OC | < 5.00 | < 5.00 | < 5.00 | < 5.00 | < 5.00 | < 5.00 | < 5.00 | < 5.00 | < 5.00 | – |
| COc1cccc(-c2cc3cc(C)ccc3c(N)n2)c1 | 6.14 | 6.23 | 6.12 | 6.97 | 5.92 | 6.33 | 6.24 | 5.89 | 6.16 | – |
| CN(C)c1cccc2c(N)nc(-c3ccccc3)cc12 | < 5.00 | < 5.00 | < 5.00 | < 5.00 | < 5.00 | < 5.00 | < 5.00 | < 5.00 | < 5.00 | – |
| Cc1ccc2c(N)nc(-c3c(C)cccc3C)cc2c1 | 6.64 | 6.77 | 6.62 | 6.42 | 6.62 | 6.80 | 6.85 | 6.68 | 6.92 | – |
| COc1cc2cc(-c3ccccc3)nc(N)c2cc1OC | 6.12 | 6.28 | 6.15 | 6.89 | 6.24 | 6.57 | 6.36 | 6.17 | 6.23 | – |
| Cc1ccc2c(N)nc(-c3ccc4c(c3)OCO4)cc2c1 | 6.66 | 6.80 | 6.64 | 6.85 | 6.72 | 6.80 | 6.89 | 6.66 | 6.96 | – |
| Cc1cccc(-c2cc3cc(C)ccc3c(N)n2)c1 | 6.60 | 6.74 | 6.68 | 6.74 | 6.66 | 6.82 | 6.82 | 6.70 | 6.80 | – |
| COc1ccc(-c2cc3cc(C)ccc3c(N)n2)cc1OC | 5.85 | 6.07 | 5.67 | 6.25 | 5.57 | 6.24 | 6.18 | 5.76 | 6.29 | – |
| Cc1ccccc1-c1cc2c(N(C)C)cccc2c(N)n1 | < 5.00 | < 5.00 | < 5.00 | < 5.00 | < 5.00 | < 5.00 | < 5.00 | < 5.00 | < 5.00 | – |
| COc1ccc(-c2cc3cc(C)ccc3c(N)n2)c(C)c1 | 6.54 | 6.77 | 6.55 | 6.77 | 6.60 | 6.77 | 6.82 | 6.62 | 6.92 | – |
